Shown are actives, neighbours in structure and some others; about 0.9% of the full set was active somewhere.
MDM2 E3 inh: blocks human Mdm2 ubiquitin ligase activity; Q00987; cell-based MDM2 ubiquitination luciferase reporter, 2 h; 0 = plate control, 100 = twice control, blank-subtracted; signal enhancement, % at 5 µM; hit rate 0.11% among 210,000; AID 1230;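 active = signal enhancement of 30% or more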;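 note: luminescence tracks abundance of the self-degrading MDM2-luciferase fusion protein; higher signal means inhibition of MDM2 E3 ligase activity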
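System: stable MDM2–luciferase fusion reporter cells / Input: 2000 cells seeded into each well / Schedule: 4 h settle plus 2 h compound, 37 °C / Compound: single-point 5 µM / Buffer or medium: cells held in DMEM / Benchmarks: control and blank well means / Evaluation: percent signal gain over controls, blank-subtracted / Measured by: luciferase luminescence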
S1P3 antag-1: S1P3 (human) receptor antagonism. inhibition, % at 4.98 µM. Q99500. hit rate 0.27% among 170,000. CHO S1P3 NFAT-BLA reporter, FRET fluorescence, antagonist mode;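 active = inhibition above the plate cutoff, the mean inhibition of test wells on that plate plus 3 SD, cut at about 28% in these data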;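 note: cells challenged with S1P at its EC80 of 0.8 µM; blue over green emission ratio from cleaved BLA substrate after 4 h stimulation; 0% = S1P-stimulated wells and 100% = unstimulated DMSO-only wells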
Target sequence (Q99500 whole entry, looked up): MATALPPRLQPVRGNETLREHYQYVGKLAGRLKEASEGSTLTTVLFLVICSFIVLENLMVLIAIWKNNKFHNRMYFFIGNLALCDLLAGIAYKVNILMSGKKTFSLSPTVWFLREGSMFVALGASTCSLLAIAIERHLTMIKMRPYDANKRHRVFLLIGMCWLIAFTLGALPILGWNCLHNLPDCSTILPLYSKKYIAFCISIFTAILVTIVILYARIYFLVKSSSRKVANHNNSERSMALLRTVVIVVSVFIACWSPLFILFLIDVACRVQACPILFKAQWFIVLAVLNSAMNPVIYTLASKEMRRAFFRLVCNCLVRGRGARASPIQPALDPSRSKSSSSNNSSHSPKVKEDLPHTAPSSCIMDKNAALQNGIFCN
S1P4 agonist: activates the human S1P4 receptor. hit rate 0.35% among 220,000. S1P4-expressing cell line, agonist reporter assay. O95977. activation, % at 4.98 µM; in the data active = activation above about 11%;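 note: 0% = DMSO vehicle and 100% = reference agonist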
S1P4 antag: human S1P4 receptor antagonism | inhibition, % at 4.98 µM | S1P4-expressing cells, antagonist mode, reporter read-out | O95977 | hit rate 0.26% among 220,000; in the data active = inhibition above about 29%;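 note: 0% = wells stimulated with agonist and 100% = vehicle wells without agonist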
Calb biofilm kill: mixtures killing C. albicans biofilm | C. albicans biofilm persisters + clotrimazole, fluorescence viability; primary screen in compound mixtures of four per well | AID 1242 | inhibition, % at 7.6 µM | hit rate 0.02% among 120,000;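 active = inhibition above 30.3% in the primary screen of four-compound pools, then above 30% when the compound was retested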;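 note: compounds exposed to preformed 24 h biofilms for 48 h; 0% = untreated biofilm control and 100% = clotrimazole plus chlorhexidine kill blank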
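Test system: C. albicans biofilms. Buffer or medium: RPMI/MOPS medium, pH 7.0. Timing: 48 h compound exposure at 37 °C. Technique: Alamar Blue fluorescence. Evaluation: percent inhibition of biofilm viability.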
S1P3 antag-2: confirmation of human S1P3 receptor antagonists; inhibition, % at 4.98 µM; shares compounds with S1P3 antag-1; CHO S1P3 NFAT-BLA reporter, FRET, antagonist mode; hit rate 30% among 240; AID 1429;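 active = inhibition above the hit threshold that was computed for the earlier primary screen, cut at about 30% in these data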;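 note: 0% = S1P-stimulated wells and 100% = unstimulated DMSO-only wells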
S1P4 agonist cf: human S1P4 agonism, confirmation; hit rate 7% among 740; activation, % at 4.98 µM; AID 1523; S1P4 agonist cell-based reporter assay; shares compounds with S1P4 agonist; in the data active = activation above about 12%;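 note: 0% = vehicle and 100% = full reference agonist response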
S1P1 ag: activates human S1P1, counter-screen for S1P4 agonists. shares compounds with S1P4 agonist. S1P1 agonist cell-based assay, activation. AID 1563. hit rate 4% among 740. activation, % at 4.98 µM; in the data active = activation above about 21%;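 note: 0% = vehicle wells and 100% = reference agonist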
S1P4 antag conf: confirmation of human S1P4 receptor antagonists | shares compounds with S1P4 antag | S1P4-expressing cell line, antagonist mode, reporter read-out | inhibition, % at 4.98 µM | hit rate 71% among 520 | AID 1524; in the data active = inhibition above about 30%
S1P1 antag: human S1P1 antagonism as S1P4 antagonist counter-screen. shares compounds with S1P4 antag. AID 1564. cell-based S1P1 antagonist counterscreen, inhibition. inhibition, % at 4.98 µM. hit rate 37% among 520; in the data active = inhibition above about 40%;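 note: receptor stimulated with S1P near its EC80; 0% = agonist stimulated wells and 100% = vehicle only wells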
* marks the source's active call; other numbers are inactive results; / = no result given; ! = repeats disagree.

SMILES	MDM2 E3 inh	S1P3 antag-1	S1P4 agonist	S1P4 antag	Calb biofilm kill	S1P3 antag-2	S1P4 agonist cf	S1P1 ag	others
O=C(Nc1nc(-c2ccccn2)cs1)C1COc2ccccc2O1 (centres undefined)	-50	-27	38*	-2	/	/	-1	3
CC(C)n1c(=N)c(C(=O)NCCc2ccccc2)cc2c(=O)n3ccccc3nc21	23	-18	18*	-14	/	/	14*	36*
COc1ccc(NC(=O)/C(C#N)=C\c2ccc(OCc3ccc(C(=O)O)cc3)c(OC)c2)cc1	30*	-2	0	-89	12	/	/	/
CCOC(=O)COc1cccc2c(=O)n(CC(=O)NCc3ccc(F)cc3)ccc12	-7	30*	-1	33*	27	0	/	/	S1P4 antag conf=30*;S1P1 antag=73*
COc1ccc(NC(=S)c2ccncc2)cc1	-2	3	19*	-24	20	/	-2	-6
COc1ccc(NC(=O)Cc2ccccc2)cn1	-8	-4	0	6	4	/	/	/
CCC(CO)n1c(=S)[nH]c2cc(OC)c(OC)cc2c1=O (centres undefined)	-45	4	1	3	14	/	/	/
CCOc1cc(/C=C2/C(=N)N3OC(C)=CC3=NC2=O)ccc1OCCOc1ccccc1	-16	/	-1	-1	/	/	/	/
Cc1noc(C)c1COc1ccc(C(=O)NCCc2ccccn2)cc1	-1	-19	-1	-5	3	/	/	/
CC(=O)c1ccc(Nc2c3c(nc4ccccc24)CCCC3)cc1	-14	29*	27*	-21	28	-1	-1	-2
COc1ccc(N2CCN(C(=O)NCc3ccc(OC)c(Cl)c3)CC2)cc1	16	-23	16*	-4	11	/	-2	-11
COc1ccc(S(=O)(=O)Nc2ccccc2OC)cc1NC(=O)CC1CC2CCC1C2 (centres undefined)	1	-2	1	-11	7	/	/	/
COC(=O)c1sccc1NC(=S)N1CCN(c2cccc(C)c2C)CC1	7	1	23*	-11	7	/	-2	4
CCCCC(=O)O[C@]1(C(=O)CO)CC[C@H]2[C@@H]3CCC4=CC(=O)CC[C@]4(C)[C@H]3[C@@H](O)C[C@@]21C	/	-4	-1	-18	10	/	/	/
COc1ccc(C(=O)Nc2nc3cc4c(cc3s2)OCCO4)c(OC)c1	-7	3	1	3	27	/	/	/
COc1ccc(C(=O)Nc2cccc(-c3nc4ncccc4o3)c2C)cc1	-14	/	-2	33*	/	/	/	/	S1P4 antag conf=1;S1P1 antag=-8
CCOC(=O)C1(Cc2ccccc2C)CCCN(Cc2ccc(NC(C)=O)cc2)C1 (centres undefined)	-10	-34	-2	8	-2	/	/	/
O=C(COc1ccc(Cl)cc1)NC1=NN(c2ccccc2)C(=O)C1	6	-12	2	-7	14	/	/	/
COC(=O)c1c(C)nn(-c2ccc(F)c(Cl)c2)c1-c1cc(C)on1	-19	-2	0	9	17	/	/	/
CCc1ccc(OC2=NS(=O)(=O)c3ccccc32)cc1	-17	-13	14*	-8	17	/	-2	-6
O=C(CSc1nc2ccccc2c(=O)n1-c1ccc(F)c(Cl)c1)Nc1cccc(S(=O)(=O)N2CCOCC2)c1	-15	0	30*	18	13	/	-1	2
COc1ccc(C2Nc3ccccc3C(=O)N2O)cc1CN1CCOCC1 (centres undefined)	-10	-1	-1	-10	13	/	/	/
CCOc1ccc(-c2nnn(CC(=O)NCc3ccco3)n2)cc1	17	22	1	-10	/	/	/	/
CC(C)c1ccc(/C=C/C(=O)Nc2ccc(CN3CCOCC3)cc2)cc1	-15	-3	0	-10	20	/	/	/
COc1ccc(CCNC(=O)Nc2ccccc2[N+](=O)[O-])cc1	-7	7	21*	1	24	/	-3	-1
SMILES	MDM2 E3 inh	S1P3 antag-1	S1P4 agonist	S1P4 antag	Calb biofilm kill	S1P3 antag-2	S1P4 agonist cf	S1P1 ag	others
CCn1cnc2scc(-c3ccccc3)c2c1=O	-11	19	-3	-10	/	/	/	/
CN(C)c1ccc(/C=C/c2ccc3ccccc3n2)cc1	-87	46*	20*	32*	19	45*	5	-18	S1P4 antag conf=63*;S1P1 antag=44*
CCOc1ccc(-c2cc3nc(C4CCN(C(=O)OC(C)(C)C)CC4)c(C(=O)O)cn3n2)cc1	-10	-6	126*	2	/	/	-2	-8
CC(OC(=O)c1cc2sccc2n1C)C(=O)NCc1cccs1 (centres undefined)	-2	-41	22*	-7	/	/	-2	3
CN(C)S(=O)(=O)c1ccc(Cl)c(-c2nnc3n2CCCCC3)c1	-11	-13	-1	-10	-12	/	/	/
O=C(Nc1ccc(F)cc1)Nc1cc(OCC(F)(F)F)cc(OCC(F)(F)F)c1	-26	35*	-1	100*	15	10	/	/	S1P4 antag conf=110*;S1P1 antag=-29
COc1ccccc1C1CN(c2ccccc2)N=C1c1cccs1 (centres undefined)	-2	/	1	0	/	/	/	/
CCCCN(C)CC(O)Cn1cc(/C=C/C(=O)c2cccs2)c2ccccc21 (centres undefined)	5	33*	2	47*	8	16	/	/	S1P4 antag conf=61*;S1P1 antag=88*
COc1ccc(NC(=O)CC2C(=O)N(C)C(=S)N2Cc2ccncc2)cc1 (centres undefined)	-23	-5	-1	-17	2	/	/	/
CCN1CCN(Cc2nc3c(c(=O)n(C)c(=O)n3C)n2CCc2ccccc2)CC1	/	-9	0	15	13	/	/	/
CCN(CC)c1ccc(/C=C/c2cc(-c3ccccc3)c3ccccc3n2)cc1	2	76*	8	46*	15	90*	/	/	S1P4 antag conf=91*;S1P1 antag=104*
CC(C)NC(=O)NC(=O)COC(=O)c1ccc(F)cc1F	-10	6	0	-5	12	/	/	/
CC(NC(=S)NCCc1ccccc1)C(c1cccs1)N1CCN(Cc2ccccc2)CC1 (centres undefined)	/	-2	1	1	2	/	/	/
Cc1ccccc1-n1c(SCC(=O)N/N=C/C=C/c2ccccc2[N+](=O)[O-])nc2ccccc2c1=O	-5	15	14*	-15	4	/	-3	-12
O=C(c1ccccc1)c1ccc2c(c1)OCCOCCOCCOCCO2	-5	29*	1	3	19	-14	/	/
Cc1ccc(NC(=S)NC2CCCCC2)cc1S(=O)(=O)N(C)C	-21	-7	1	7	3	/	/	/
O=C1N/C(=N\S(=O)(=O)Cc2ccccc2)S/C1=C/c1cc([N+](=O)[O-])ccc1O	-7	32*	0	44*	21	25	/	/	S1P4 antag conf=59*;S1P1 antag=50*
COc1ccc(N2CC(C(=O)NCc3ccccc3)CC2=O)cc1 (centres undefined)	-8	-1	32*	-12	/	/	0	0

Screening data as filed in PubChem.
